Results reported in ChEMBL document CHEMBL1153403, “Design, synthesis, and evaluation of novel fluoroquinolone-aminoglycoside hybrid antibiotics” (J Med Chem, 2009).
Converted amounts (≈) assume the structure as drawn.

Experiments:
Format in all cases: functional
Escherichia coli [1] = assay: Antibacterial activity against Escherichia coli ATCC 25922 by double-microdilution method
Bacillus subtilis = assay: Antibacterial activity against aminoglycosides-susceptible Bacillus subtilis ATCC 6633 by double-microdilution method
Escherichia coli [2] = assay: Antibacterial activity against kanamycin-resistant Escherichia coli AG100B expressing aminoglycosides resistant APH(3')-1 enzyme by double-microdilution method
Escherichia coli [3] = assay: Antibacterial activity against kanamycin-resistant Escherichia coli AG100A expressing aminoglycosides resistant APH(3')-1 enzyme by double-microdilution method
Escherichia coli [4] = assay: Antibacterial activity against Escherichia coli R477-100 by double-microdilution method
Staphylococcus aureus = assay: Antibacterial activity against methicillin-resistant Staphylococcus aureus ATCC 43300 by double-microdilution method
Escherichia coli [5] = assay: Antibacterial activity against Escherichia coli XL1-blue by double-microdilution method
Escherichia coli [6] = assay: Antibacterial activity against aminoglycosides-resistant Escherichia coli BL21 harboring pETSACG1 expressing APH(3')-3a enzyme by double-microdilution method
Escherichia coli [7] = assay: Resistance index, MIC for aminoglycosides-resistant Escherichia coli BL21 harboring pETSACG1 expressing APH(3')-3a enzyme to MIC for Escherichia coli BL21
Outline: (§1)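 Ratio of MIC on the plasmid-bearing resistant strain to MIC on its background strain (pETSACG1 vs BL21; pET9d or pSF815 vs XL1 blue). MICs by NCCLS double microdilution from starting concentrations of 384 and 1.5 µg/mL, in duplicate, two to four experiments.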

Escherichia coli [8] = assay: Antibacterial activity against aminoglycosides-resistant Escherichia coli XL1-blue harboring pET9d expressing APH(3')-1a enzyme by double-microdilution method
Escherichia coli [9] = assay: Antibacterial activity against aminoglycosides-resistant Escherichia coli XL1-blue harboring pSF815 expressing AAC(6')-APH(2'') enzyme by double-microdilution method
Escherichia coli [10] = assay: Resistance index, MIC for aminoglycosides-resistant Escherichia coli XL1-blue harboring pET9d expressing APH(3')-1a enzyme to MIC for Escherichia coli XL1-blue; outline: as §1
Escherichia coli [11] = assay: Resistance index, MIC for aminoglycosides-resistant Escherichia coli XL1-blue harboring pSF815 expressing AAC(6')-APH(2'') enzyme to MIC for Escherichia coli XL1-blue; outline: as §1
Escherichia coli [12] = assay: Antibacterial activity against Escherichia coli BL21 by double-microdilution method

| Structure (SMILES) | MIC (Escherichia coli [1]) [µg/mL] | MIC (Bacillus subtilis) [µg/mL] | MIC (Escherichia coli [2]) [µg/mL] | MIC (Escherichia coli [3]) [µg/mL] | MIC (Escherichia coli [4]) [µg/mL] | MIC (Staphylococcus aureus) [µg/mL] | MIC (Escherichia coli [5]) [µg/mL] | MIC (Escherichia coli [6]) [µg/mL] | Ratio (Escherichia coli [7]) | MIC (Escherichia coli [8]) [µg/mL] | MIC (Escherichia coli [9]) [µg/mL] | Ratio (Escherichia coli [10]) | Ratio (Escherichia coli [11]) | MIC (Escherichia coli [12]) [µg/mL] |
| --- | --- | --- | --- | --- | --- | --- | --- | --- | --- | --- | --- | --- | --- | --- |
| NC[C@@H]1O[C@H](O[C@H]2[C@@H](O)[C@H](O[C@@H]3[C@@H](O)[C@H](N)C[C@H](N)[C@H]3O[C@H]3O[C@H](CN)[C@@H](O)[C@H](O)[C@H]3N)O[C@@H]2C(=O)Nc2ccc(-c3cn(CCCCCN4CCN(c5cc6c(cc5F)c(=O)c(C(=O)O)cn6C5CC5)CC4)nn3)cc2)[C@H](N)[C@@H](O)[C@@H]1O | 6 (≈ 5.13 µM) | 12 (≈ 10.3 µM) | 24 (≈ 20.5 µM) | 1.5 (≈ 1.28 µM) | 12 (≈ 10.3 µM) | 48 (≈ 41 µM) | – | – | – | – | – | – | – | – |
| NC[C@@H]1O[C@H](O[C@H]2[C@@H](O)[C@H](O[C@@H]3[C@@H](O)[C@H](N)C[C@H](N)[C@H]3O[C@H]3O[C@H](CN)[C@@H](O)[C@H](O)[C@H]3N)O[C@@H]2C(=O)NCc2cn(CCN3CCN(c4cc5c(cc4F)c(=O)c(C(=O)O)cn5C4CC4)CC3)nn2)[C@H](N)[C@@H](O)[C@@H]1O | 6 (≈ 5.63 µM) | 3 (≈ 2.81 µM) | 12 (≈ 11.3 µM) | 1.5 (≈ 1.41 µM) | 12 (≈ 11.3 µM) | 24 (≈ 22.5 µM) | – | – | – | – | – | – | – | – |
| NC[C@@H]1O[C@H](O[C@H]2[C@@H](O)[C@H](O[C@@H]3[C@@H](O)[C@H](N)C[C@H](N)[C@H]3O[C@H]3O[C@H](CN)[C@@H](O)[C@H](O)[C@H]3N)O[C@@H]2C(=O)Nc2ccc(-c3cn(CCOCCN4CCN(c5cc6c(cc5F)c(=O)c(C(=O)O)cn6C5CC5)CC4)nn3)cc2)[C@H](N)[C@@H](O)[C@@H]1O | 12 (≈ 10.2 µM) | 12 (≈ 10.2 µM) | 12 (≈ 10.2 µM) | 1.5 (≈ 1.28 µM) | 24 (≈ 20.5 µM) | 24 (≈ 20.5 µM) | – | – | – | – | – | – | – | – |
| NC[C@@H]1O[C@H](O[C@H]2[C@@H](O)[C@H](O[C@@H]3[C@@H](O)[C@H](N)C[C@H](N)[C@H]3O[C@H]3O[C@H](CN)[C@@H](O)[C@H](O)[C@H]3N)O[C@@H]2C(=O)Nc2ccc(-c3cn(Cc4cccc(CN5CCN(c6cc7c(cc6F)c(=O)c(C(=O)O)cn7C6CC6)CC5)c4)nn3)cc2)[C@H](N)[C@@H](O)[C@@H]1O | 12 (≈ 9.96 µM) | 6 (≈ 4.98 µM) | 12 (≈ 9.96 µM) | 1.5 (≈ 1.25 µM) | 6 (≈ 4.98 µM) | 12 (≈ 9.96 µM) | – | – | – | – | – | – | – | – |
| NC[C@@H]1O[C@H](O[C@H]2[C@@H](O)[C@H](O[C@@H]3[C@@H](O)[C@H](N)C[C@H](N)[C@H]3O[C@H]3O[C@H](CN)[C@@H](O)[C@H](O)[C@H]3N)O[C@@H]2C(=O)Nc2ccc(-c3cn(CCN4CCN(c5cc6c(cc5F)c(=O)c(C(=O)O)cn6C5CC5)CC4)nn3)cc2)[C@H](N)[C@@H](O)[C@@H]1O | 6 (≈ 5.32 µM) | 6 (≈ 5.32 µM) | 24 (≈ 21.3 µM) | 0.75 (≈ 0.665 µM) | 12 (≈ 10.6 µM) | 48 (≈ 42.5 µM) | – | – | – | – | – | – | – | – |
| NC[C@@H]1O[C@H](O[C@H]2[C@@H](O)[C@H](O[C@@H]3[C@@H](O)[C@H](N)C[C@H](N)[C@H]3O[C@H]3O[C@H](CN)[C@@H](O)[C@H](O)[C@H]3N)O[C@@H]2C(=O)NCc2cn(CCCCCN3CCN(c4cc5c(cc4F)c(=O)c(C(=O)O)cn5C4CC4)CC3)nn2)[C@H](N)[C@@H](O)[C@@H]1O | 6 (≈ 5.41 µM) | 12 (≈ 10.8 µM) | 24 (≈ 21.7 µM) | 1.5 (≈ 1.35 µM) | 24 (≈ 21.7 µM) | 48 (≈ 43.3 µM) | – | – | – | – | – | – | – | – |
| NC[C@@H]1O[C@H](O[C@H]2[C@@H](O)[C@H](O[C@@H]3[C@@H](O)[C@H](N)C[C@H](N)[C@H]3O[C@H]3O[C@H](CN)[C@@H](O)[C@H](O)[C@H]3N)O[C@@H]2C(=O)NCc2cn(CCOCCN3CCN(c4cc5c(cc4F)c(=O)c(C(=O)O)cn5C4CC4)CC3)nn2)[C@H](N)[C@@H](O)[C@@H]1O | 6 (≈ 5.4 µM) | 12 (≈ 10.8 µM) | 12 (≈ 10.8 µM) | 1.5 (≈ 1.35 µM) | 12 (≈ 10.8 µM) | 24 (≈ 21.6 µM) | – | – | – | – | – | – | – | – |
| NC[C@@H]1O[C@H](O[C@H]2[C@@H](O)[C@H](O[C@@H]3[C@@H](O)[C@H](N)C[C@H](N)[C@H]3O[C@H]3O[C@H](CN)[C@@H](O)[C@H](O)[C@H]3N)O[C@@H]2C(=O)Nc2ccc(-c3cn(CCCN4CCN(c5cc6c(cc5F)c(=O)c(C(=O)O)cn6C5CC5)CC4)nn3)cc2)[C@H](N)[C@@H](O)[C@@H]1O | 3 (≈ 2.63 µM) | 6 (≈ 5.25 µM) | 12 (≈ 10.5 µM) | 1.5 (≈ 1.31 µM) | 6 (≈ 5.25 µM) | 48 (≈ 42 µM) | – | – | – | – | – | – | – | – |
| NC[C@@H]1O[C@H](O[C@H]2[C@@H](O)[C@H](O[C@@H]3[C@@H](O)[C@H](N)C[C@H](N)[C@H]3O[C@H]3O[C@H](CN)[C@@H](O)[C@H](O)[C@H]3N)O[C@@H]2C(=O)NCc2cn(Cc3ccc(CN4CCN(c5cc6c(cc5F)c(=O)c(C(=O)O)cn6C5CC5)CC4)cc3)nn2)[C@H](N)[C@@H](O)[C@@H]1O | 6 (≈ 5.25 µM) | 3 (≈ 2.63 µM) | 12 (≈ 10.5 µM) | 1.5 (≈ 1.31 µM) | 6 (≈ 5.25 µM) | 3 (≈ 2.63 µM) | 6 (≈ 5.25 µM) | 0.4 (≈ 0.35 µM) | 1 | 6 (≈ 5.25 µM) | 6 (≈ 5.25 µM) | 1 | 1 | 0.4 (≈ 0.35 µM) |
| NC[C@@H]1O[C@H](O[C@H]2[C@@H](O)[C@H](O[C@@H]3[C@@H](O)[C@H](N)C[C@H](N)[C@H]3O[C@H]3O[C@H](CN)[C@@H](O)[C@H](O)[C@H]3N)O[C@@H]2C(=O)Nc2ccc(-c3cn(CCCCN4CCN(c5cc6c(cc5F)c(=O)c(C(=O)O)cn6C5CC5)CC4)nn3)cc2)[C@H](N)[C@@H](O)[C@@H]1O | 6 (≈ 5.19 µM) | 6 (≈ 5.19 µM) | 24 (≈ 20.8 µM) | 1.5 (≈ 1.3 µM) | 12 (≈ 10.4 µM) | 24 (≈ 20.8 µM) | – | – | – | – | – | – | – | – |
| NC[C@@H]1O[C@H](O[C@H]2[C@@H](O)[C@H](O[C@@H]3[C@@H](O)[C@H](N)C[C@H](N)[C@H]3O[C@H]3O[C@H](CN)[C@@H](O)[C@H](O)[C@H]3N)O[C@@H]2C(=O)NCc2cn(Cc3cccc(CN4CCN(c5cc6c(cc5F)c(=O)c(C(=O)O)cn6C5CC5)CC4)c3)nn2)[C@H](N)[C@@H](O)[C@@H]1O | 6 (≈ 5.25 µM) | 3 (≈ 2.63 µM) | 12 (≈ 10.5 µM) | 0.75 (≈ 0.657 µM) | 6 (≈ 5.25 µM) | 6 (≈ 5.25 µM) | 6 (≈ 5.25 µM) | 0.4 (≈ 0.35 µM) | 1 | 6 (≈ 5.25 µM) | 24 (≈ 21 µM) | 1 | 4 | 0.4 (≈ 0.35 µM) |
| NC[C@@H]1O[C@H](O[C@H]2[C@@H](O)[C@H](O[C@@H]3[C@@H](O)[C@H](N)C[C@H](N)[C@H]3O[C@H]3O[C@H](CN)[C@@H](O)[C@H](O)[C@H]3N)O[C@@H]2C(=O)NCc2cn(CCCN3CCN(c4cc5c(cc4F)c(=O)c(C(=O)O)cn5C4CC4)CC3)nn2)[C@H](N)[C@@H](O)[C@@H]1O | 6 (≈ 5.55 µM) | 6 (≈ 5.55 µM) | 12 (≈ 11.1 µM) | 1.5 (≈ 1.39 µM) | 12 (≈ 11.1 µM) | 48 (≈ 44.4 µM) | – | – | – | – | – | – | – | – |
| NC[C@@H]1O[C@H](O[C@H]2[C@@H](O)[C@H](O[C@@H]3[C@@H](O)[C@H](N)C[C@H](N)[C@H]3O[C@H]3O[C@H](CN)[C@@H](O)[C@H](O)[C@H]3N)O[C@@H]2C(=O)Nc2ccc(-c3cn(CCCCCCN4CCN(c5cc6c(cc5F)c(=O)c(C(=O)O)cn6C5CC5)CC4)nn3)cc2)[C@H](N)[C@@H](O)[C@@H]1O | 6 (≈ 5.07 µM) | 12 (≈ 10.1 µM) | 12 (≈ 10.1 µM) | 1.5 (≈ 1.27 µM) | 6 (≈ 5.07 µM) | 48 (≈ 40.5 µM) | – | – | – | – | – | – | – | – |
